Assay results from ChEMBL document CHEMBL1141374 (J Med Chem, 2007).
Each block holds one molecule with its values, some of them ahead of it.

How the values were obtained:
[1] = Cytotoxicity against P-glycoprotein-overexpressing KB-V1 cell line; assay type: cell-based; details: Homo sapiens
In short: (§1)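 Log-phase cells were diluted to 20 000–30 000 cells/mL, seeded, and left to attach overnight. They were then exposed to compounds at 10^–5–10^–12 M for 72 h at 37 °C in 5% CO2. Viable cells were measured by MTT, with absorbance read at 595 nm. Each compound ran in triplicate in at least three independent assays. IC50 came from nonlinear regression, and average values were reported.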

CCRF-CEM = test: Growth inhibition in CCRF-CEM cells; assay type: functional; details: Homo sapiens
HL-60 = test: Growth inhibition in HL60 cells; assay type: functional; details: Homo sapiens
K562 = test: Growth inhibition in K562 cells; assay type: functional; details: Homo sapiens
A549 = test: Growth inhibition in A549 cells; assay type: functional; details: Homo sapiens
EKVX = test: Growth inhibition in EKVX cells; assay type: functional; details: Homo sapiens
HOP-62 = test: Growth inhibition in HOP62 cells; assay type: functional; details: Homo sapiens
HOP-92 = test: Growth inhibition in HOP92 cells; assay type: functional; details: Homo sapiens
NCI-H226 = test: Growth inhibition in NCI-H226 cells; assay type: functional; details: Homo sapiens
NCI-H23 = test: Growth inhibition in NCI-H23 cells; assay type: functional; details: Homo sapiens
NCI-H322M = test: Growth inhibition in NCI-H322M cells; assay type: functional; details: Homo sapiens
NCI-H460 = test: Growth inhibition in NCI-H460 cells; assay type: functional; details: Homo sapiens
COLO 205 = test: Growth inhibition in COLO205 cells; assay type: functional; details: Homo sapiens
HCC 2998 = test: Growth inhibition in HCC2998 cells; assay type: functional; details: Homo sapiens
[2] = Growth inhibition in HCC116 cells; assay type: functional; details: Homo sapiens
[3] = Growth inhibition in HCC15 cells; assay type: functional; details: Homo sapiens
HT-29 = test: Growth inhibition in HT29 cells; assay type: functional; details: Homo sapiens
KM12 = test: Growth inhibition in KM12 cells; assay type: functional; details: Homo sapiens
SW-620 = test: Growth inhibition in SW620 cells; assay type: functional; details: Homo sapiens
SF-268 = test: Growth inhibition in SF268 cells; assay type: functional; details: Homo sapiens
SF-295 = test: Growth inhibition in SF295 cells; assay type: functional; details: Homo sapiens
SF-539 = test: Growth inhibition in SF539 cells; assay type: functional; details: Homo sapiens
SNB-19 = test: Growth inhibition in SNB19 cells; assay type: functional; details: Homo sapiens
SNB-75 = test: Growth inhibition in SNB75 cells; assay type: functional; details: Homo sapiens
U-251 = test: Growth inhibition in U251cells; assay type: functional; details: Homo sapiens
LOX IMVI = test: Growth inhibition in LOX IMVI cells; assay type: functional; details: Homo sapiens
M14 = test: Growth inhibition in M14 cells; assay type: functional; details: Homo sapiens
SK-MEL-28 = test: Growth inhibition in SK-MEL-28 cells; assay type: functional; details: Homo sapiens
SK-MEL-5 = test: Growth inhibition in SK-MEL-5 cells; assay type: functional; details: Homo sapiens
UACC-257 = test: Growth inhibition in UACC257 cells; assay type: functional; details: Homo sapiens
UACC-62 = test: Growth inhibition in UACC62 cells; assay type: functional; details: Homo sapiens
OVCAR-3 = test: Growth inhibition in OVCAR-3 cells; assay type: functional; details: Homo sapiens
OVCAR-4 = test: Growth inhibition in OVCAR4 cells; assay type: functional; details: Homo sapiens
OVCAR-5 = test: Growth inhibition in OVCAR5 cells; assay type: functional; details: Homo sapiens
OVCAR-8 = test: Growth inhibition in OVCAR8 cells; assay type: functional; details: Homo sapiens
SK-OV-3 = test: Growth inhibition in SKOV3 cells; assay type: functional; details: Homo sapiens
RXF 393 = test: Growth inhibition in RXF393 cells; assay type: functional; details: Homo sapiens
SN12C = test: Growth inhibition in SN12C cells; assay type: functional; details: Homo sapiens
786-0 = test: Growth inhibition in 786-0 cells; assay type: functional; details: Homo sapiens
A498 = test: Growth inhibition in A498 cells; assay type: functional; details: Homo sapiens
ACHN = test: Growth inhibition in ACHN cells; assay type: functional; details: Homo sapiens
CAKI-1 = test: Growth inhibition in CAK1-1 cells; assay type: functional; details: Homo sapiens
TK-10 = test: Growth inhibition in TK10 cells; assay type: functional; details: Homo sapiens
PC-3 = test: Growth inhibition in PC3 cells; assay type: functional; details: Homo sapiens
DU-145 = test: Growth inhibition in DU145 cells; assay type: functional; details: Homo sapiens
MCF7 = test: Growth inhibition in MCF7 cells; assay type: functional; details: Homo sapiens
NCI/ADR-RES = test: Growth inhibition in NCI/ADR-RES cells; assay type: functional; details: Homo sapiens
[4] = Growth inhibition in MDA-MB-231/ATCC cells; assay type: functional; details: Homo sapiens
[5] = Growth inhibition in HS 578T cells; assay type: functional; details: Homo sapiens
MDA-MB-435 = test: Growth inhibition in MDA-MB-435 cells; assay type: functional; details: Homo sapiens
BT-549 = test: Growth inhibition in BT549 cells; assay type: functional; details: Homo sapiens
HCT-116 = test: Cytotoxicity against HCT116 cell line; assay type: cell-based; details: Homo sapiens; in short: as §1
ZR-75-1 = test: Cytotoxicity against ZR-75-1 cell line; assay type: cell-based; details: Homo sapiens; in short: as §1
HeLa = test: Cytotoxicity against HeLa cell line; assay type: cell-based; details: Homo sapiens; in short: as §1
[6] = Cytotoxicity against KB-3-1 cell line; assay type: cell-based; details: Homo sapiens; in short: as §1
Tubulin = test: Inhibition of tubulin polymerization; assay type: protein-complex assay, Homo sapiens
In short: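 Kit-based assay run per the manufacturer's instructions. Tubulin (>99% pure, 3 mg/mL) in G-PEM buffer, in a prewarmed plate with compound at 0.03–30 μM. OD340 nm read every 60 s at 37 °C for 1 h.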

NCI-H522 = test: Growth inhibition in NCI-H522 cells; assay type: functional; details: Homo sapiens
SK-MEL-2 = test: Growth inhibition in SK-MEL-2 cells; assay type: functional; details: Homo sapiens
IGROV-1 = test: Growth inhibition in IGROV1 cells; assay type: functional; details: Homo sapiens
UO-31 = test: Growth inhibition in UO31 cells; assay type: functional; details: Homo sapiens
T47D = test: Growth inhibition in T47D cells; assay type: functional; details: Homo sapiens

GI50 (CCRF-CEM): 1860 nM
GI50 (HL-60): 4070 nM
GI50 (K562): 631 nM
GI50 (A549): 8320 nM
GI50 (NCI-H226): 5250 nM
GI50 (NCI-H23): 3160 nM
GI50 (NCI-H322M): 5620 nM
GI50 (NCI-H460): 3390 nM
GI50 (COLO 205): 3470 nM
GI50 (HCC 2998): 295 nM
GI50 (HT-29): 2140 nM
GI50 (SW-620): 2750 nM
GI50 (U-251): 4370 nM
GI50 (SK-MEL-28): 9550 nM
GI50 (SK-MEL-5): 2400 nM
GI50 (OVCAR-3): 1740 nM
GI50 (OVCAR-4): 5500 nM
GI50 (OVCAR-5): 3800 nM
GI50 (OVCAR-8): 4790 nM
GI50 (SK-OV-3): 6460 nM
GI50 (786-0): 2510 nM
GI50 (ACHN): 4470 nM
GI50 (PC-3): 4900 nM
GI50 (DU-145): 2950 nM
GI50 (MCF7): 1700 nM
GI50 (MDA-MB-435): 234 nM
GI50 (BT-549): 9770 nM
SMILES: COc1ccc(-n2cnnc2-c2cc(OC)c(OC)c(OC)c2)cc1
IC50 [1]: 907 nM
GI50 (EKVX): 37200 nM
GI50 (HOP-62): 2090 nM
GI50 (HOP-92): > 100000 nM
GI50 [2]: 3020 nM
GI50 [3]: 1700 nM
GI50 (KM12): 2140 nM
GI50 (SF-268): 5890 nM
GI50 (SF-295): 1290 nM
GI50 (SF-539): 4070 nM
GI50 (SNB-19): 5250 nM
GI50 (SNB-75): 2340 nM
GI50 (LOX IMVI): 4370 nM
GI50 (M14): 1950 nM
GI50 (UACC-257): 3980 nM
GI50 (UACC-62): 3240 nM
GI50 (RXF 393): 1580 nM
GI50 (SN12C): 4070 nM
GI50 (A498): 3800 nM
GI50 (CAKI-1): 2570 nM
GI50 (TK-10): 9770 nM
GI50 (NCI/ADR-RES): 1780 nM
GI50 [4]: 3160 nM
GI50 [5]: 2950 nM
IC50 (HCT-116): 230 nM
IC50 (ZR-75-1): 522 nM
IC50 (HeLa): 290 nM
IC50 [6]: 373 nM

IC50 (Tubulin): 6000 nM
GI50 (CCRF-CEM): 295 nM
GI50 (HL-60): 389 nM
GI50 (K562): 209 nM
GI50 (A549): 1000 nM
GI50 (NCI-H226): > 100000 nM
GI50 (NCI-H23): 4270 nM
GI50 (NCI-H322M): 91200 nM
GI50 (NCI-H460): 407 nM
GI50 (NCI-H522): 263 nM
GI50 (COLO 205): 1170 nM
GI50 (HCC 2998): 933 nM
GI50 (HT-29): 2880 nM
GI50 (SW-620): 380 nM
GI50 (U-251): 407 nM
GI50 (SK-MEL-2): 724 nM
GI50 (SK-MEL-28): 427 nM
GI50 (SK-MEL-5): 288 nM
GI50 (OVCAR-3): 195 nM
GI50 (OVCAR-4): 417 nM
GI50 (OVCAR-5): 1950 nM
GI50 (OVCAR-8): 977 nM
GI50 (SK-OV-3): 316 nM
GI50 (786-0): 501 nM
GI50 (ACHN): 417 nM
GI50 (PC-3): 288 nM
GI50 (DU-145): 661 nM
GI50 (MCF7): 617 nM
GI50 (MDA-MB-435): 24.6 nM
GI50 (BT-549): 3630 nM
GI50 (T47D): 269 nM
SMILES: COc1ccc(-n2cnnc2-c2cc(OC)c(OC)c(OC)c2)cc1O
IC50 [1]: 544 nM
GI50 (HOP-62): 490 nM
GI50 (HOP-92): 617 nM
GI50 [2]: 398 nM
GI50 [3]: 631 nM
GI50 (KM12): 141 nM
GI50 (SF-268): 257 nM
GI50 (SF-295): 302 nM
GI50 (SF-539): 372 nM
GI50 (SNB-19): 407 nM
GI50 (SNB-75): 251 nM
GI50 (LOX IMVI): 550 nM
GI50 (M14): 295 nM
GI50 (UACC-257): > 100000 nM
GI50 (UACC-62): 407 nM
GI50 (IGROV-1): 447 nM
GI50 (RXF 393): 309 nM
GI50 (SN12C): 603 nM
GI50 (A498): 417 nM
GI50 (CAKI-1): 708 nM
GI50 (TK-10): 7410 nM
GI50 (UO-31): 501 nM
GI50 (NCI/ADR-RES): 1550 nM
GI50 [4]: 977 nM
GI50 [5]: 363 nM
IC50 (HCT-116): 88.9 nM
IC50 (ZR-75-1): 141 nM
IC50 (HeLa): 25 nM
IC50 [6]: 57.3 nM
